Screens deposited in PubChem by Broad Institute.
Cneo AK release: Cryptococcus neoformans lysis via adenylate kinase release; C. neoformans lysis, adenylate kinase release luminescence, 4 h; normalised: neutral wells 0, clomiphene wells 100; lysis activity, % at 15 µM; hit rate 0.2% among 360,000;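 active = mean lysis activity across replicates of at least 80%, whatever share of replicates individually reach that level; inactive = mean lysis activity below 80%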
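Material – Cryptococcus neoformans yeast cells · Quantity – 5 × 10^6 yeast cells/mL · Buffer or medium – YPD medium · Compound – single dose · Timing – 4 h static compound exposure, 37 °C, read 1 h post-reagent · Signal – adenylate kinase release luminescence · Read-out basis – lysis from increased AK signal · Benchmarks – Clomiphene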
S100A4 inh HTS: inhibitors of human S100A4 binding to myosin IIA peptide; AID 652163; P26447; inhibition, % at 10.7 µM; S100A4/TAMRA-MyoIIA peptide fluorescence polarization; hit rate 0.14% among 360,000;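 active = mean inhibition of at least 70% across replicates, with every replicate also reaching that level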
Target sequence (P26447 whole entry, looked up): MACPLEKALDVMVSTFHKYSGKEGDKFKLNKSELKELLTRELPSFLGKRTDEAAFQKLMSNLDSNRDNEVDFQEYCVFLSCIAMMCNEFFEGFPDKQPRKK
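Test system: S100A4 monomer protein; Medium: HEPES pH 7.2 with CaCl2, KCl, NaCl, DTT, Triton; Probe or stimulus: TAMRA-labelled myosin IIA heavy-chain peptide probe, 5 nM; Doses: one dose per compound; Times: polarization read 5 min after assay mix addition, stable 5–60 min; Benchmarks: neutral control DMSO, positive control TFP.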
Ecoli rRNA inh: inhibits bacterial ribosomal RNA function over humanized ribosomes | E. coli WT GFP vs humanized-ribosome RFP mutants, fluorescence, 24 h; active compounds read low; DMSO median 0, no signal -100 | GFP signal change (wild-type ribosome), % (no concentration beside the values) | hit rate 1.6% among 350,000;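 active = significant combined selectivity score with lowered wild-type GFP, culture density cut under 30%, mutant RFP and density less affected; inactive = any of these conditions unmet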
Statin myotox sup: protects C2C12 myotubes from simvastatin toxicity; ATP luminescence, 48 h; scaled: DMSO 0, geranylgeraniol control 100; hit rate 0.78% among 330,000; rescue of ATP level, % at 7.49 µM;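 active = mean ATP rescue above about 67%, or every replicate alone reaching that limit, limit read from the data, passing the limit was not always enough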;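 also: myotubes were challenged with 10 µM simvastatin during compound exposure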
SIRT5 block: inhibitors of human sirtuin-5 desuccinylase; Q9NXA8; Purified SirT5, succinyl-peptide AMC, trypsin-coupled fluorescence; inhibition, % at 15 µM; hit rate 1.1% among 330,000; AID 652115; in the data active = inhibition above about 15%
Target sequence (Q9NXA8 whole entry, looked up): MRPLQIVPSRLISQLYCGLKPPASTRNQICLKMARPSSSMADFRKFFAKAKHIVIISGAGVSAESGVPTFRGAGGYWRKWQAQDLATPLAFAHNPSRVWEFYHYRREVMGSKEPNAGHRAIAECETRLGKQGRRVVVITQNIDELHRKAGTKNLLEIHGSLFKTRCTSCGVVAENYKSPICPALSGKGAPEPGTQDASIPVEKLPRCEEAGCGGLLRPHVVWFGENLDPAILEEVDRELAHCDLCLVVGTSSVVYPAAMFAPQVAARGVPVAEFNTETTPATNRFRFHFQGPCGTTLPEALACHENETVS
PGC1a acetyl inh: lowers PGC1a acetylation signal in U2OS cells; inhibition, % at 15.6 µM; AID 651687; AlphaScreen anti-acetyl-lysine; with virally co-expressed GCN5 acetyltransferase; hit rate 0.17% among 350,000;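 active = every replicate shows inhibition of at least 40%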;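 also: 0% = neutral control wells and 100% = positive control wells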
An asterisk follows results filed as active; / = no result shown. The list is not random: actives were taken first. Their share in the collection is about 3%.

SMILES	Cneo AK release	S100A4 inh HTS	Ecoli rRNA inh	Statin myotox sup	SIRT5 block	PGC1a acetyl inh
COc1ccc(CNc2nc3c(c(=O)n(Cc4ccc(Br)cc4)c(=O)n3C)n2C)cc1	-12	/	/	98*	/	-8
O=C(NN1C(=O)/C(=C/C=C/c2ccco2)SC1=S)c1ccccc1O	-3	-8	-6	6	46*	2
C[C@@H]1CCCCO[C@@H](CN(C)C(=O)Nc2cccc3ccccc23)[C@@H](C)CN([C@H](C)CO)C(=O)c2cc(NS(=O)(=O)c3ccc(Cl)cc3)ccc2O1	-3	10	2	94*	8	0
CO[C@H]1CN(C)C(=O)c2ccc(NC(=O)C3CC3)cc2OC[C@@H](C)N(C(=O)c2ccncc2)C[C@@H]1C	-6	-9	4	-4	-1	-3
COc1cc(/C=C2\SC(=O)N(c3cccc(Cl)c3)C2=O)cc([N+](=O)[O-])c1O	/	1	-33*	/	-1	-4
CS(=O)(=O)n1nc(-c2cccnc2)nc1NCc1ccccc1	/	-9	5	/	3	/
COc1cc(CNCc2ccccn2)ccc1OCc1cccc(Cl)c1	3	-2	-41*	-26	-15	-8
COc1ccc(/C=C(\CC(=O)O)c2nc3ccccc3s2)cc1O	0	-6	-25*	-3	4	/
COCc1cc(=O)[nH]c(SCC(=O)Nc2ccccc2)n1	-1	/	/	102*	/	6
COc1ccc(S(=O)(=O)N(C)C[C@H]2OCCCC[C@@H](C)Oc3ccc(NS(=O)(=O)c4ccc(C)cc4)cc3C(=O)N([C@H](C)CO)C[C@@H]2C)cc1	-4	7	2	3	5	7
S=C(NCc1ccccc1)NCc1ccc(Cl)cc1	19	-1	-49	-46	-2	/
C[C@@H]1CN([C@@H](C)CO)C(=O)c2cc(NS(=O)(=O)c3ccc(Cl)cc3)ccc2O[C@@H]1CN(C)CC1CCCCC1	12	-3	2	-15	-2	/
CN(C)CC#Cc1ccc([C@@H]2[C@@H](CO)N3CCCCN(C(=O)C4CCCC4)C[C@@H]23)cc1	-1	4	/	/	2	6
COc1ccc(S(=O)(=O)Nc2ccc3c(c2)C(=O)N([C@@H](C)CO)C[C@H](C)[C@H](CN(C)S(=O)(=O)c2ccccc2)OCCCC[C@@H](C)O3)cc1	/	11	-2	/	15*	-2
C[C@H](CO)N1C[C@H](C)[C@@H](CN(C)Cc2ccc(-c3ccccc3)cc2)Oc2ccc(NC(=O)Cc3cn(C)c4ccccc34)cc2CC1=O	/	-8	1	102*	-2	-14
CC(C)(C)c1csc(NC(=O)Cc2cccs2)n1	/	-5	-23*	/	0	/
C[C@@H]1CCCCO[C@H](CN(C)S(=O)(=O)c2ccccc2)[C@H](C)CN([C@@H](C)CO)C(=O)c2cc(NC(=O)Nc3ccc(F)cc3)ccc2O1	0	-1	-2	/	-1	0
CCOc1ccccc1C(=O)n1nc(C)cc1C	2	/	/	114*	/	-4
C[C@H](CO)N1C[C@H](C)[C@@H](CN(C)C)Oc2ccc(NC(=O)Cn3cnnn3)cc2C1=O	-2	7	6	2	-8	7
Cc1cccc(-c2nsc(SCC(=O)N3CCCC3)n2)c1	-1	/	/	/	/	95*
Cc1noc(C)c1COc1cccc(C(=O)Oc2ccc3c(c2)OCO3)c1	1	11	-35*	3	/	6
Cc1ccc(-c2nc(NC(=O)c3nn(C)cc3[N+](=O)[O-])sc2C)cc1C	1	-3	-14	-325	4	91*
Cc1c(Cl)cccc1NC(=O)Cc1cccs1	-1	0	-1	10	57*	13
O=C(O)c1ccc(NC(=O)C(c2ccccc2)c2ccccc2)cc1	-1	-3	-15	5	-2	27
C[C@@H]1CN([C@@H](C)CO)C(=O)CCCn2cc(nn2)CO[C@@H]1CN(C)C(=O)Nc1cccc(Oc2ccccn2)c1	-20	5	0	-9	0	-1
Cc1ccccc1NC(=O)CSC1=C(C#N)C(c2ccsc2)CC(=O)N1 (centres undefined)	4	/	/	-29	/	-15
COc1ccc(NC(=O)Nc2cccc3c2O[C@@H](CN(C)S(C)(=O)=O)[C@H](C)CN([C@H](C)CO)C3=O)cc1	-5	6	-2	/	-2	7
